Results filed as inconclusive are left out.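 Rule for the calls, unless noted: active = viability increase at or above a cutoff of the median across tested compounds plus 3 SD (cut at about 8.5% in these data, passing the limit was not always enough); inconclusive = some gains above the cutoff, reason not given; inactive = the rest.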
Tests used:
[1] = S. cerevisiae growth inhibition in permissive medium (OD615), pilot counter-assay for S. cerevisiae lifespan shortening project, permissive growth control (AID 705;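 active = growth inhibition above 25% in both replicates, a cutoff set 3 SD above the mean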); settings: OD615, 24 h, at 10 µM, stronger effect = higher value
Method in brief: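 assay system = Saccharomyces cerevisiae strain carrying genetically modified DeaD replicative-lifespan system | medium = SC raffinose/galactose permissive medium | dosing = 10 µM single dose, 0.25% DMSO | schedule = 24 h compound exposure at 30 °C after 4 h pre-growth | measured by = OD at 615 nm | read-out basis = growth inhibition from lowered OD615 after 24 h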

[2] = S. cerevisiae growth inhibition in restrictive medium, OD615, pilot screen, restrictive growth control, yeast lifespan reduction project (AID 706;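 active = growth inhibition above a set limit, 3 SD over mean compound inhibition, in both replicates, cut at about 43% in these data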;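 note: modified DeaD lifespan yeast strain shifted to restrictive glucose medium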); settings: OD615, 48 h, at 10 µM, stronger effect = higher value
Method in brief: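 Buffer or medium: CSMM-D glucose medium. Material: genetically modified Saccharomyces cerevisiae, DeaD replicative lifespan assay strain. Times: 48 h compound exposure at 30 °C. Measured by: optical density at 615 nm.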

[3] = doxorubicin toxicity protection in MRP-1 cells – H69AR cells, CellTiter-Glo, duplicate, MRP-1 activator project, pilot screen (AID 807); settings: H69AR viability with doxorubicin, CellTiter-Glo luminescence; at 10 µM; stronger effect = higher value;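 note: compound pretreatment 18-22 h then 72 h combined with doxorubicin; 0% = doxorubicin alone and 100% = vehicle without doxorubicin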
[4] = viability of HCT116 without oncogenic beta-catenin – human colon tumor cells, pilot screen (AID 823;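 active = cell viability at or below a set limit in both duplicate runs, the limit being the all-compound median minus 4 SD, cut at about 23% in these data, passing the limit was not always enough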;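 note: 0% = wells killed by 20 µM Hyamine and 100% = untreated DMSO cell wells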); settings: HCT116 beta-catenin knockout viability, CellTiter-Glo, 60 h; at 10 µM; stronger effect = lower value
[5] = viability of PTEN-null HCT116 cells – cell-based, HCT116 clonal line, CellTiter-Glo, pilot screen (AID 824;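 active = viability at or below 27.92% in each of two runs, the all-compound median minus 4 SD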;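 note: 0% = 20 µM Hyamine control and 100% = vehicle cell control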); settings: HCT116 PTEN-deleted viability, 60 h, at 10 µM, stronger effect = lower value
[6] = RAM pathway blockade in budding yeast – dse1pr::URA3 reporter, 5-FOA selection, pilot screen (AID 869;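 active = inhibition over a set limit, the all-compound mean plus 3 SD, in both replicate runs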;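 note: 0% = DMSO wells with no growth and 100% = 10 µM 1-NA-PP1 with full growth; RAM network block rescues cells from 5-FOA so hits raise OD615 growth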); settings: S. cerevisiae dse1pr::URA3 5-FOA growth, OD615, 2 d; at 10 µM; stronger effect = higher value; strain carries analog-sensitive mutant Cbk1 kinase
[7] = RAM signaling pathway blockade in yeast – S. cerevisiae, Pdr1DBD-CYC8 efflux-inhibited sensitized strain, primary screen (AID 1298;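 active = RAM network inhibition above 8.4% in each of two replicates, 3 SD over the compound average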;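 note: 0% = DMSO untreated cells without growth and 100% = 10 µM 1-NA-PP1 full growth; higher means more yeast growth rescued from 5-FOA killing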); settings: S. cerevisiae cbk1-as DSE1-URA3 strain, 5-FOA growth OD615, 2 d; at 50 µM; stronger effect = higher value

CCCN1Cc2cccc(C(=O)N3CCN(c4cc(Cl)ccc4C)CC3)c2C1=O
inactive: growth inhibition [1] 1.4% | growth inhibition [2] -10.8% | viability increase [3] -0.17% | viability [4] 70.5% | viability [5] 66.7% | inhibition [6] 0.375% | RAM network inhibition [7] 1.65%

COc1ccc(N2C(=O)CC(NCc3cccc(F)c3)C2=O)cc1 (stereo unspecified)
inactive: growth inhibition [1] -6.89% | growth inhibition [2] -3.85% | viability increase [3] -0.75% | viability [4] 99.3% | viability [5] 98% | inhibition [6] 0.82% | RAM network inhibition [7] 5.38%

CCC(Sc1nncn1C)C(=O)Nc1nnc(-c2ccccc2Cl)s1 (stereo unspecified)
inactive: growth inhibition [1] -3.46% | growth inhibition [2] 31.5% | viability increase [3] -0.85% | viability [4] 103% | viability [5] 92.5% | inhibition [6] 1.72% | RAM network inhibition [7] 2.58%

Cc1ccc(-n2ncc3c(NCc4ccco4)ncnc32)c(C)c1
inactive: growth inhibition [1] -3.74% | growth inhibition [2] -9.7% | viability increase [3] -4.75% | viability [4] 97.3% | viability [5] 90.4% | inhibition [6] -0.12% | RAM network inhibition [7] -0.57%

O=C1c2ccccc2C(Nc2ccc3c(c2)OCCO3)N1Cc1ccccc1 (stereo unspecified)
inactive: growth inhibition [1] -4.61% | growth inhibition [2] 8.43% | viability increase [3] -1.12% | viability [4] 88.7% | viability [5] 80.9% | inhibition [6] 0.61% | RAM network inhibition [7] 2.3%

CCOC(=O)c1csc(NC(=O)c2ccccc2)n1
inactive: growth inhibition [1] -6.33% | growth inhibition [2] 0.485% | viability increase [3] 4.7% | viability [4] 101% | viability [5] 99.7% | inhibition [6] 0.115% | RAM network inhibition [7] -2.57%

CN(C)CCNC(=O)c1cc2c(=O)n(C)c3ccccc3c2n1C
inactive: growth inhibition [1] 0.095% | growth inhibition [2] -1.67% | viability increase [3] -5.64% | viability [4] 52.9% | viability [5] 54.4% | inhibition [6] 1.12% | RAM network inhibition [7] -0.26%

Cc1ccc(CCNC(=O)CS(=O)Cc2nc(-c3cccc(C)c3)oc2C)cc1 (stereo unspecified)
inactive: growth inhibition [1] -4.94% | growth inhibition [2] 2.34% | viability increase [3] 2.47% | viability [4] 85.3% | viability [5] 86.9% | inhibition [6] 2.59% | RAM network inhibition [7] 6.2%

O=C1c2ccccc2C(Nc2ccc(S(=O)(=O)N3CCCCC3)cc2)N1c1ccccn1 (stereo unspecified)
inactive: growth inhibition [1] -3.39% | growth inhibition [2] -7.4% | viability increase [3] -4.22% | viability [4] 67.8% | viability [5] 65.4% | inhibition [6] 2.17% | RAM network inhibition [7] 3.68%

CN(CCCNC(=O)Cn1cc2c(n1)CCCC2)C1CCCCC1
inactive: growth inhibition [1] -2.1% | growth inhibition [2] -0.155% | viability increase [3] -3.43% | viability [4] 99.2% | viability [5] 90.2% | inhibition [6] -1.29% | RAM network inhibition [7] 1.23%

COCCCN1Cc2cccc(C(=O)O)c2C1=O
inactive: growth inhibition [1] 1.16% | growth inhibition [2] 4.03% | viability increase [3] -2.13% | viability [4] 103% | viability [5] 102% | inhibition [6] 0.525% | RAM network inhibition [7] 7.02%

O=C(CCCCn1c(=O)[nH]c2ccccc2c1=O)NC1CCN(Cc2ccccc2)CC1
inactive: growth inhibition [1] -14.6% | growth inhibition [2] -22.8% | viability increase [3] -0.32% | viability [4] 91.4% | viability [5] 89% | inhibition [6] 0.41% | RAM network inhibition [7] 0.63%

CC1CCc2nn(CC(=O)NCCCN3CCCC3=O)cc2C1 (stereo unspecified)
inactive: growth inhibition [1] -17.8% | growth inhibition [2] -22.7% | viability increase [3] -1.1% | viability [4] 103% | viability [5] 93.7% | inhibition [6] 1.29% | RAM network inhibition [7] 4.13%

Cc1cc(C)n2c(SCC(=O)Nc3ccccc3)nnc2n1
inactive: growth inhibition [1] -7.49% | growth inhibition [2] -9.43% | viability increase [3] -2.57% | viability [4] 102% | viability [5] 91.4% | inhibition [6] 1.94% | RAM network inhibition [7] -0.67%

CC(N=C1NS(=O)(=O)c2ccccc21)c1ccccc1 (stereo unspecified)
inactive: growth inhibition [1] 0.11% | growth inhibition [2] 1.27% | viability increase [3] 0.15% | viability [4] 103% | viability [5] 96.2% | inhibition [6] -0.16% | RAM network inhibition [7] 5.97%

COc1ccc(Cc2nc(-c3ccc(Br)o3)no2)cc1OC
inactive: growth inhibition [1] -14.4% | growth inhibition [2] -3.81% | viability increase [3] -0.22% | viability [4] 92.2% | viability [5] 81.2% | inhibition [6] 0.995% | RAM network inhibition [7] 4.17%

CCc1ccc(N2C(=O)c3sc4nnc(C)c(=O)n4c3C2=O)cc1
inactive: growth inhibition [1] -19.9% | growth inhibition [2] -7.66% | viability increase [3] -1% | viability [4] 87.9% | viability [5] 76.9% | inhibition [6] 1.4% | RAM network inhibition [7] 0.21%

CCOc1ccc(C(=O)Nc2c3c(nn2-c2cccc(C)c2C)CS(=O)C3)cc1 (stereo unspecified)
inactive: growth inhibition [1] -1.6% | growth inhibition [2] 3.53% | viability increase [3] -0.32% | viability [4] 98.4% | viability [5] 96.2% | inhibition [6] 1.62% | RAM network inhibition [7] 2.34%

O=C(NCC1CCCO1)NC1(C(F)(F)F)Oc2ccccc2O1 (stereo unspecified)
inactive: growth inhibition [1] -24.1% | growth inhibition [2] -16% | viability increase [3] -7.32% | viability [4] 60.8% | viability [5] 67.1% | inhibition [6] 1.9% | RAM network inhibition [7] 2.09%

CCc1ccc(S(=O)(=O)NCc2cn3c(C)csc3n2)s1
inactive: growth inhibition [1] 0.075% | growth inhibition [2] 5.25% | viability increase [3] -2.89% | viability [4] 102% | viability [5] 94.1% | inhibition [6] 0.37% | RAM network inhibition [7] 2.22%

COc1nc(Nc2ccc(C(C)=O)cc2)nc(OC)n1
inactive: growth inhibition [1] 0.42% | growth inhibition [2] -4.17% | viability increase [3] -4.04% | viability [4] 99.5% | viability [5] 97.9% | inhibition [6] 1.75% | RAM network inhibition [7] 6.28%

CCC(CC)c1nnc(NC(=O)c2c(-c3ccccc3)noc2C)s1
inactive: growth inhibition [1] -10.7% | growth inhibition [2] 3.94% | viability increase [3] -1.44% | viability [4] 90.2% | viability [5] 93.9% | inhibition [6] 0.27% | RAM network inhibition [7] 2.57%

O=C1c2ccccc2C(O)N1c1ccc(Cl)cc1 (stereo unspecified)
inactive: growth inhibition [1] -8.19% | growth inhibition [2] -7.83% | viability increase [3] -0.07% | viability [4] 93.4% | viability [5] 95.5% | inhibition [6] 0.58% | RAM network inhibition [7] 1.49%

COc1cccc(C(=O)Nc2ccc(S(=O)(=O)Nc3onc(C)c3C)cc2)c1
inactive: growth inhibition [1] -9.3% | growth inhibition [2] -14.8% | viability increase [3] 0.25% | viability [4] 96.1% | viability [5] 97.9% | inhibition [6] 1.99% | RAM network inhibition [7] 7.93%

C=CCn1cnc2scc(-c3ccccc3)c2c1=O
inactive: growth inhibition [1] 2.71% | growth inhibition [2] 10.9% | viability increase [3] -1.68% | viability [4] 93.6% | viability [5] 84.2% | inhibition [6] 2.52% | RAM network inhibition [7] 0.21%

Cc1ccc(C(=O)CSc2nnc(-c3cccs3)n2C)o1
inactive: growth inhibition [1] 1.85% | growth inhibition [2] 28.1% | viability increase [3] -3.5% | viability [4] 108% | viability [5] 108% | inhibition [6] 0.5% | RAM network inhibition [7] 3.7%

O=C(CCC1CCCC1)c1c(O)c2ccccc2oc1=O
inactive: growth inhibition [1] 0.51% | growth inhibition [2] 13.6% | viability increase [3] -2.11% | viability [4] 69.4% | viability [5] 67.7% | inhibition [6] 0.63% | RAM network inhibition [7] -1.56%

CCOC(=O)c1ccccc1NC(=O)Cn1cnc2c(nnn2-c2ccc(C)cc2)c1=O
inactive: growth inhibition [1] -7.68% | growth inhibition [2] 4.12% | viability increase [3] -4.32% | viability [4] 97% | viability [5] 88% | inhibition [6] 2.62% | RAM network inhibition [7] 3.5%

CC1(C)CC(=O)C(C=NCCCN2CCOCC2)=C(O)C1
inactive: growth inhibition [1] -0.685% | growth inhibition [2] 0.465% | viability increase [3] -0.36% | viability [4] 97.6% | viability [5] 97% | inhibition [6] -0.16% | RAM network inhibition [7] -0.83%

CCCc1c(C(=O)OCC)[nH]c2c1C(=O)CCC2
inactive: growth inhibition [1] 1.82% | growth inhibition [2] 2.14% | viability increase [3] -2.07% | viability [4] 107% | viability [5] 95.3% | inhibition [6] 1.46% | RAM network inhibition [7] 2.61%

CCOc1ccc(C(=O)Nc2cc(C)c3c(=O)oc4ccccc4c3n2)cc1
inactive: growth inhibition [1] -0.2% | growth inhibition [2] 9.54% | viability increase [3] -7.84% | viability [4] 65% | viability [5] 40.8% | inhibition [6] 1.54% | RAM network inhibition [7] 1.29%

COc1ccccc1NC(=O)N1CCN(c2ccccn2)CC1
inactive: growth inhibition [1] -12.1% | growth inhibition [2] -7.1% | viability increase [3] 0.85% | viability [4] 103% | viability [5] 104% | inhibition [6] 2.67% | RAM network inhibition [7] 4.32%

CCOc1cc2c(cc1OCC)C(c1ccc(O)c(OC)c1)NCC2 (stereo unspecified)
inactive: growth inhibition [1] -5.95% | growth inhibition [2] -11.5% | viability increase [3] -3.12% | viability [4] 75.3% | viability [5] 81.6% | inhibition [6] 2.12% | RAM network inhibition [7] 1.63%

From PubChem BioAssay
